For 24 compounds, ED50, inhibition in vivo and LD50 results are on record in ChEMBL document CHEMBL1122935, “3-(1-Indolinyl)benzylamines: a new class of analgesic agents” (J Med Chem, 1985).

SMILES strings stand for the structures.

Data set [1] relates to Mus musculus. Kind of data set: Inhibition of PQW-writhing in mice on subcutaneous administration at dose 10 mg/kg. The data set is classed as functional. As to conditions: sc. (An intraperitoneal irritant provokes the stretching counted in writhing tests.)
Data set [2] relates to Mus musculus. As to the kind of experiment: inhibition of PQW-writhing in mice on subcutaneous administration at dose 10 mg/kg. compound showed moderate activity in the range of 35-69%. The data set is classed as functional. As to conditions: sc.
Data set [3] relates to Mus musculus. As to the kind of experiment: inhibition of PQW-writhing in mice on subcutaneous administration at dose 10 mg/kg. compound showed slight activity in the range of 10-34%,. It is filed as functional. As to conditions: sc.
The test system of data set [4] is Mus musculus. As to the kind of experiment: Inhibition of PQW-writhing in mice on subcutaneous administration at dose 10 mg/kg. compound showed 10-34% inhibition (slight activity). It is filed as functional. As to conditions: sc.
Data set [5] concerns Mus musculus. As to the kind of experiment: Inhibition of PQW-writhing in mice on subcutaneous administration at dose 10 mg/kg; Moderate activity in the range of 35-69%. The data set is classed as functional. As to conditions: sc.
The test system of data set [6] is Mus musculus. Kind of data set: Inhibition of PQW-writhing in mice on subcutaneous administration at dose 25 mg/kg; Range of inhibition 35-69% (moderate activity). The data set is classed as functional. As to conditions: sc.
The test system of data set [7] is Mus musculus. As to the kind of experiment: Inhibition of PQW-writhing in mice on subcutaneous administration at dose 10 mg/kg; Slight activity in the range of 10-34%. It is filed as functional. As to conditions: sc.
Data set [8] relates to Mus musculus. Kind of data set: inhibition of PQW-writhing in mice on subcutaneous administration at dose 10 mg/kg. compound showed slight activity in the range of 10-34%. The data set is classed as functional. As to conditions: sc.
The species entered for data set [9] is Rattus norvegicus. As to the kind of experiment: The analgesic activity by D'Armour-Smith tail-flick assay in rats. The data set is classed as functional. Summed up:
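Rat tail-flick test. Compound was given sc in distilled water at 4, 8, 16 and 32 mg/kg, and percent analgesic activity was recorded at each dose. ED50 was calculated by Litchfield-Wilcoxon analysis with 95% confidence limits.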

Data set [10] concerns Mus musculus. As to the kind of experiment: (§1) Oral anti-writhing activity at a dose of 25 mg/kg administered perorally in PQW assay. The data set is classed as functional. The essentials: (§2)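 Mouse phenylquinone writhing assay with the compound given orally at 25 mg/kg. Writhing was induced with 0.125% phenyl-p-benzoquinone in 5% aqueous ethanol, 10 mL/kg ip. Writhes were counted over 10 min after a 5-min wait, and percent inhibition was calculated against vehicle-treated controls.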

Data set [11] deals with Rattus norvegicus. The data set is described as §1. The data set is classed as functional. Summed up:
as §2

Data set [12] in a line: Compound was tested for the approximate analgesic lethal dose (ALD50) on rats. The data set is classed as ADME, organism-based. As to conditions: rat, in vivo; read-out: ALD50.

As usually defined, the ED50 is the dose at which the effect has come halfway, by size or by number of responders. High values mean a need for a large dose, low ones an effect at a small dose. In general, inhibition in vivo refers to how much of the control response was suppressed. A higher inhibition in vivo goes with strong suppression.

As for `NCc1ccccc1N1CCc2ccccc21`, in the data set on Mus musculus [1], the ED50 stood at 14.1 mg/kg.

In the case of `COc1ccc2c(ccn2-c2cccc(CN)c2)c1`, the inhibition in vivo at 10 mg/kg with Mus musculus [2] turned out to be 69%.

As to `O=C(NCc1cccc(N2CCc3ccccc32)c1)C1CC1`, the inhibition in vivo at 10 mg/kg with Mus musculus [2] came out at 69%.

Turning to `c1cc(CNCC2CC2)cc(N2CCc3ccccc32)c1`, in the data set on Mus musculus [2], testing at 10 mg/kg gave an inhibition in vivo of 69%.

For `NC(c1ccccc1)c1cccc(N2CCc3ccccc32)c1` (centres undefined), at 10 mg/kg the inhibition in vivo with Mus musculus [2] was 69%.

Consider `COc1ccc2c(c1)CCN2c1cccc(CN)c1`, for which 10 mg/kg produced 69% inhibition in vivo in the data set on Mus musculus [2].

In the data set with Mus musculus [2], `NCCc1cccc(N2CCc3ccccc32)c1` came in with an inhibition in vivo at 10 mg/kg of 69%.

In the data set with Mus musculus [3], `c1ccc(CCNCc2cccc(N3CCc4ccccc43)c2)cc1` came in with an inhibition in vivo at 10 mg/kg of 34%.

In the data set on Mus musculus [4], `NCc1ccc(N2CCc3ccccc32)cc1` showed an inhibition in vivo at 10 mg/kg of 34%.

In the data set on Mus musculus [5], `NCc1cccc(CN2CCc3ccccc32)c1` returned an inhibition in vivo at 10 mg/kg of 69%.

In turn, `Nc1ccccc1N1CCc2ccccc21` came in with an inhibition in vivo at 25 mg/kg with Mus musculus [6] of 43%.

In the data set with Mus musculus [1], `CCC(=O)O[C@](Cc1ccccc1)(c1ccccc1)[C@H](C)CN(C)C` [PROPOXYPHENE] yielded an ED50 of 3.9 mg/kg.

Regarding `COc1ccc2c(c1)CCN2Cc1cccc(CN)c1`, the inhibition in vivo at 10 mg/kg in the data set with Mus musculus [7] was 34%.

As to `NCc1cccc(N2CCc3cc(Cl)ccc32)c1`, the ED50 in the data set on Mus musculus [1] was 4.2 mg/kg.

With `CC(N)c1cccc(N2CCc3ccccc32)c1` (centres undefined), the inhibition in vivo at 10 mg/kg with Mus musculus [2] turned out to be 69%.

`CN(C)Cc1cccc(N2CCc3ccccc32)c1` came in with an inhibition in vivo at 10 mg/kg in the data set with Mus musculus [3] of 34%.

As for `CNCc1cccc(N2CCc3ccccc32)c1`, 10 mg/kg produced 34% inhibition in vivo with Mus musculus [3].

Regarding `O=C(Cc1ccccc1)NCc1cccc(N2CCc3ccccc32)c1`, in the data set with Mus musculus [2], at 10 mg/kg the inhibition in vivo was 69%.

The compound `NCc1cccc(-n2ccc3cc(Cl)ccc32)c1` yielded an inhibition in vivo at 10 mg/kg with Mus musculus [8] of 34%.

With `CC(C)=CCN1CC[C@]2(C)c3cc(O)ccc3C[C@H]1[C@H]2C` [(+)-PENTAZOCINE], the ED50 in the data set listed under Rattus norvegicus [9] was determined as 14.6 mg/kg; in the data set with Mus musculus [1] it was 2.3 mg/kg.

On to `CCOC(=O)NCc1cccc(N2CCc3ccccc32)c1`, for which testing at 10 mg/kg in the data set with Mus musculus [3] gave an inhibition in vivo of 34%.

`NCc1cccc(-n2ccc3ccccc32)c1` gave an ED50 in the data set with Mus musculus [1] of 19.1 mg/kg.

Turning to `NCc1cccc(CN2CCc3cc(Cl)ccc32)c1`, in the data set with Mus musculus [1], the 50% effect level (ED50) was put at a dose of 20.2 mg/kg.

Take `NCc1cccc(N2CCc3ccccc32)c1`: the values for the 50% effective dose (ED50) in the data set listed under Rattus norvegicus [9] and in the data set on Mus musculus [1] were 27 mg/kg and 4.2 mg/kg, respectively. For the same compound, the inhibition in vivo at 25 mg/kg with Mus musculus [10] came to 36%; with Rattus norvegicus [11], 19%. Also, the LD50 in data set [12] was over 100 mg/kg.
